# Experimental data as given in ChEMBL document CHEMBL1139204, “Synthesis and biological activity of 5-aza-ellipticine derivatives” (Bioorg Med Chem Lett, 2007).
# Active and inactive are the calls of the source. No cut-off for these calls is given here.
# Key:
# HCT-116 = assay: Growth inhibition of human HCT116 cells by MTT assay; type: functional, cell-based
# Method in brief: (§1)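 MTT cytotoxicity assay in human colon adenocarcinoma HCT116 cells and murine NIH 3T3 fibroblast cells treated with the novel 5-aza-ellipticine derivatives; toxicity read by MTT reduction.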
# NIH3T3 = assay: Growth inhibition of mouse NIH3T3 cells by MTT assay; type: cell-based; method in brief: as §1
# Homo sapiens = organism: Homo sapiens; assay: Inhibition of topoisomerase 2-mediated kDNA de-catenation
# Method in brief: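 Topoisomerase II decatenation of kinetoplast DNA (kDNA), run with a commercial kit following the manufacturer's recommended procedure. Decatenation depends on topo II double-strand break and re-ligation. A known topo II-active reference agent served as positive control.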
SMILES,IC50 (HCT-116) [nM],IC50 (NIH3T3) [nM],Activity (Homo sapiens)
Cc1c2ccncc2c(C)c2c1[nH]c1ccccc12 [ELLIPTECINE],300,3,Active
COc1ccc2[nH]c3c(c(C)c4c(NCCCNCCCN)nccc4[n+]3C)c2c1,2000,–,–
COc1ccc2[nH]c3c(c(C)c4c(NCCCN5CCN(CCCN)CC5)nccc4[n+]3C)c2c1,> 10000,–,–
COc1ccc2[nH]c3nc4ccnc(NCCCNCCCN)c4c(C)c3c2c1,–,1000,–
COc1ccc2[nH]c3nc4ccnc(Cl)c4c(C)c3c2c1,> 1000,> 1000,–
CC[n+]1c2ccnc(NCCCNCCCNc3nccc4c3c(C)c3c5cc(OC)ccc5[nH]c3[n+]4CC)c2c(C)c2c3cc(OC)ccc3[nH]c21,300,–,–
COc1ccc2[nH]c3c(c(C)c4c(O)nccc4[n+]3C)c2c1,200,–,–
COc1ccc2[nH]c3c(C)c4ccnc(NCCCN(C)CCCN)c4c(C)c3c2c1,70,20,–
CC[n+]1c2ccnc(NCCCNCCCN)c2c(C)c2c3cc(OC)ccc3[nH]c21,400,–,–
CC[n+]1c2ccnc(O)c2c(C)c2c3cc(OC)ccc3[nH]c21,3000,–,–
COc1ccc2[nH]c3nc4ccnc(NCCCN(C)CCCN)c4c(C)c3c2c1,300,600,Active
